# Compound activity from PubChem BioAssay.
# The full list was thinned out, with hits kept by preference.
# T cruzi growth-1 – T. cruzi proliferation inhibition. T. cruzi beta-gal in NIH3T3, GalScreen luminescence, 90 h. inhibition, % at 8.34 µM. hit rate 5.9% among 77,000;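 active = mean inhibition above about 93%, with at least 55% of replicates each passing it, limit read from the data, passing the limit was not always enough; inconclusive = only one of those two conditions holds; inactive = neither condition holds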
# KDM4C inh – KDM4C (human) demethylase inhibition; Q9H3R0; GST-KDM4C 2-372, H3K9me3 peptide, LANCE TR-FRET; AID 720574; inhibition, % at 12.5 µM; hit rate 0.15% among 96,000;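 active = mean replicate inhibition above about 25%, with at least 55% of replicates also reaching it, limit read from the data, passing the limit was not always enough; inconclusive = only one of those two conditions met; inactive = neither condition met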
# Target sequence (Q9H3R0 2-372 limits assumed): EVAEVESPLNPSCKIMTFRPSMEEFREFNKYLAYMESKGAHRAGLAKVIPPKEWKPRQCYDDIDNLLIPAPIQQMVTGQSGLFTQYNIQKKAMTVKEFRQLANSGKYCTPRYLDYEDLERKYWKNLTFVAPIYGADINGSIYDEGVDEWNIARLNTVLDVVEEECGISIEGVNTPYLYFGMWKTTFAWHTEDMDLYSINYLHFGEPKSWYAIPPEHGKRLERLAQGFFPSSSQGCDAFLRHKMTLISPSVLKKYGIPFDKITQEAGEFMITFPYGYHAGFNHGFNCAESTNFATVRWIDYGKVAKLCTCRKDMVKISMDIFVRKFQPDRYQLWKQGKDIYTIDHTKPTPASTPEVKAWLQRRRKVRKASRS
#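 Material: GST-tagged GASC-1 (JMJD2C) catalytic fragment, aa 2-372. Input: enzyme final amount 10 nM. Medium: HEPES buffer, pH 7.5, plus ascorbate. Reagent: H3K9me3 peptide substrate, Fe(II), 2-oxoglutarate. Doses: single dose. Times: reaction 30 min RT, detection step 1 h RT. Measured by: LANCE TR-FRET. Evaluation: Fall in 671/618 emission ratio as inhibition.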
# IDH1 R132H inh – inhibitors of human IDH1 R132H. O75874. IDH1 R132H reductase, diaphorase/resazurin fluorescence, 60 min. inhibition, % at 10 µM. hit rate 0.18% among 70,000; in the data active = inhibition above about 34%; inconclusive = no clear call, values can overlap the other calls; inactive = below about 11%;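 also: 0% = DMSO and 100% = no enzyme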
# T cruzi growth-2 – blocks T. cruzi growth in NIH3T3 host cells; shares compounds with T cruzi growth-1; T. cruzi beta-gal in NIH3T3, GalScreen luminescence, 90 h; inhibition, % at 8.35 µM; hit rate 72% among 5,600; AID 651739;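 active = mean replicate inhibition above about 95% and at least 55% of replicates individually reaching it, limit read from the data; inconclusive = only one of the two criteria is met; inactive = neither criterion is met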
# T cruzi growth-3 – inhibitors of T. cruzi proliferation | T. cruzi beta-gal in NIH3T3, GalScreen luminescence, 90 h | shares compounds with T cruzi growth-1 | AID 651740 | inhibition, % at 2.09 µM | hit rate 21% among 5,600;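 active = mean inhibition above about 95%, with at least 55% of replicates also reaching it, limit read from the data; inconclusive = meets just one of the two conditions; inactive = meets neither condition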;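 also: plate controls were neutral control median for no effect and positive control median for full effect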
# 3T3 cytotox – kills mouse NIH/3T3 fibroblasts; shares compounds with T cruzi growth-1; NIH/3T3 viability, CellTiter-Glo ATP luminescence, 90 h; cytotoxicity (signal decrease), % at 8.35 µM; hit rate 14% among 5,600; AID 651742;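 active = mean signal decrease across replicates above about 35% based on untreated-well scatter, with enough replicates individually passing, limit read from the data; inconclusive = no rule stated though some were filed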;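 also: 0% = median of neutral control wells and 100% = median of positive control wells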
# NIH3T3 tox 2 – NIH/3T3 (mouse) viability loss. shares compounds with T cruzi growth-1. NIH/3T3 viability, CellTiter-Glo ATP luminescence, 90 h. inhibition, % at 24.9 µM. hit rate 56% among 5,600. AID 651744;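 active = mean loss of cell viability signal at or above a set limit, and enough replicates individually reaching it; inconclusive = meets only the mean limit or only the replicate share; inactive = meets neither condition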;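 also: 0% = median of neutral control wells and 100% = median of positive control wells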
# An asterisk follows results filed as active; ? = inconclusive; . = no result given.
SMILES,T cruzi growth-1,KDM4C inh,IDH1 R132H inh,T cruzi growth-2,T cruzi growth-3,3T3 cytotox,NIH3T3 tox 2
O=C(NCC[C@H]1CC[C@@H](NC(=O)C2CCC2)[C@H](CO)O1)c1cnccn1,184*,-1,0,56,5,-7,10
CCc1csc(N2[C@@H](C#N)[C@@H](c3ccccc3-c3cccc(F)c3)[C@@H]2CO)n1,.,-1,.,.,.,.,.
N#C[C@@H]1[C@@H](c2ccc(-c3cccc(F)c3)cc2)[C@@H](CO)N1S(=O)(=O)c1cccc(F)c1,99*,0,.,99*,61,39*,66*
CC(C)C#Cc1ccc2c(c1)O[C@@H](CN(C)Cc1ccncc1)[C@H](C)CN([C@H](C)CO)S2(=O)=O,119*,0,1,106*,102*,63*,104*
OC[C@H]1[C@@H](c2ccc(C#Cc3cccnc3)cc2)[C@@H]2CN(Cc3ccccc3F)CCCCN12,111*,0,.,96*,?,36*,104*
C[C@H](CO)N1C[C@H](C)[C@@H](CN(C)S(=O)(=O)c2ccc(Cl)cc2)Oc2ccc(NC(=O)Nc3cccc4ccccc34)cc2C1=O,.,0,2,.,.,.,.
CCCN1C[C@@H](C)[C@H](OC)CN(C)C(=O)c2cc(NS(=O)(=O)c3ccccc3)ccc2OC[C@H]1C,91*,1,0,98*,41,2,-5
COc1ccc(N(CC(=O)Nc2cccc(Cl)c2Cl)S(C)(=O)=O)cc1OC,.,.,0,.,.,.,.
COc1ccc(C)cc1N(CC(=O)Nc1c(C)n(C)n(-c2ccccc2)c1=O)S(C)(=O)=O,.,.,1,.,.,.,.
COc1ccc(C#Cc2ccc([C@H]3[C@@H](CO)N4CCCCN(C(=O)c5ccncc5)C[C@@H]34)cc2)cc1,116*,1,.,104*,64,23,26
CCCC#Cc1ccc2c(c1)O[C@H](CN(C)CC1CC1)[C@H](C)CN([C@H](C)CO)S2(=O)=O,-12,1,-1,.,.,.,.
C[C@H](CO)N1C[C@H](C)[C@H](CN(C)C(=O)C2CC2)Oc2cc(C#Cc3ccncc3)ccc2S1(=O)=O,105*,1,-4,105*,-9,22,65*
C[C@@H]1CN([C@H](C)CO)S(=O)(=O)c2ccc(C#Cc3cccc(F)c3)cc2O[C@@H]1CN(C)C,-81,-1,-2,.,.,.,.
COc1ccccc1-n1c(SCC(N)=O)nc2ccc(I)cc2c1=O,.,.,2,.,.,.,.
O=C(c1ccc(F)cc1)N1CC[C@@H]2[C@@H](CO)Nc3ccc(C#Cc4ccccc4F)cc3[C@@H]21,52,-3,.,.,.,.,.
C[C@H](CO)N1C[C@H](C)[C@H](CN(C)S(=O)(=O)c2cccc(C#N)c2)OCc2ccccc2-c2c(n(C)c3ccccc23)C1=O,101*,0,-3,105*,42,-4,4
C[C@H](CO)N1C[C@H](C)[C@@H](CN(C)C(=O)Nc2ccc(F)cc2)Oc2ccc(NS(=O)(=O)c3ccc(F)cc3)cc2C1=O,17,2,.,.,.,.,.
CCc1cccc(C)c1NC(=O)C(C)NS(=O)(=O)c1ccc(C)cc1 (stereo not given),.,.,0,.,.,.,.
CCC(=O)N1CC[C@@H]2[C@H]1c1cc(-c3ccccc3F)ccc1N(C)[C@@H]2CO,100*,1,.,104*,16,-10,9
C[C@H]1CN([C@@H](C)CO)C(=O)CCCn2cc(nn2)CO[C@@H]1CN(C)Cc1cccc(O)c1,15,1,1,.,.,.,.
Cc1ccccc1OCC(=O)Nc1ccccc1C(=O)N1C(C)CCCC1C (stereo not given),.,.,-1,.,.,.,.
C[C@@H]1CCCCO[C@@H](CN(C)S(=O)(=O)c2ccccc2)[C@@H](C)CN([C@@H](C)CO)C(=O)c2cc(NS(=O)(=O)c3ccc(F)cc3)ccc2O1,85,-1,2,.,.,.,.
COc1cc(NC(=O)CN(C)S(=O)(=O)c2cc(Cl)ccc2Cl)cc(OC)c1,.,.,0,.,.,.,.
CC1(C)Cc2c(sc3nc(SCC(=O)c4ccccc4)nc(N)c23)CS1,.,.,0,.,.,.,.
Cc1cccc(-n2c(N)cc(=O)nc2SCC(=O)N2c3ccccc3Sc3ccccc32)c1,.,.,0,.,.,.,.
SMILES,T cruzi growth-1,KDM4C inh,IDH1 R132H inh,T cruzi growth-2,T cruzi growth-3,3T3 cytotox,NIH3T3 tox 2
C[C@H](CO)N1C[C@H](C)[C@@H](CN(C)Cc2ccccc2)Oc2ccc(NS(=O)(=O)c3ccc(F)cc3)cc2CC1=O,109*,15,0,96*,44,3,0
C[C@H](CO)N1C[C@H](C)[C@H](CN(C)Cc2ccc(F)cc2)Oc2ncc(/C=C/c3ccccc3)cc2C1=O,.,-1,0,.,.,.,.
COc1cccc(NC(=O)CSc2nc(N)c(-c3ccccc3)c(=O)[nH]2)c1,.,.,0,.,.,.,.
CC(=O)N(C)C[C@@H]1Oc2cc(C#CC3CCCCC3)ccc2S(=O)(=O)N([C@H](C)CO)C[C@H]1C,?,-3,.,108*,93,32,64*
CCN(CC(=O)Nc1ccc(Cl)c(C(F)(F)F)c1)S(=O)(=O)c1ccc(C)cc1,.,.,0,.,.,.,.
N#C[C@@H]1[C@H](c2ccc(C#CCC3CCCC3)cc2)[C@@H](CO)N1C(=O)CN1CCOCC1,101*,-2,.,106*,69,-7,82*
NS(=O)(=O)c1ccc(NC(=S)NCCc2c[nH]c3ccccc23)cc1,.,.,0,.,.,.,.
COc1ccc(S(=O)(=O)N(C)C[C@@H]2OCCCC[C@@H](C)Oc3ccc(NC(=O)Nc4ccccc4)cc3C(=O)N([C@@H](C)CO)C[C@@H]2C)cc1,74,0,-1,.,.,.,.
O=S(=O)(Cc1ccccc1)N1CCCCN2[C@H](C1)[C@H](c1ccc(-c3cccnc3)cc1)[C@@H]2CO,98*,1,.,60,-7,-7,-17
Cc1ccc(OCC(=O)Nc2ccc3c(c2)oc2ccccc23)cc1[N+](=O)[O-],.,.,0,.,.,.,.
CCC(=O)Nc1ccc2c(c1)OC[C@@H](C)N(Cc1ccccc1OC)C[C@H](C)[C@@H](OC)CN(C)C2=O,91,0,0,.,.,.,.
CCOC(=O)NCC(Cc1ccc(OCCc2nc(-c3ccccc3)oc2C)cc1)N/C(C)=C/C(=O)c1ccc(C(F)(F)F)cc1 (stereo not given),.,.,-1,.,.,.,.
Cc1ccc(S(=O)(=O)N[C@H]2CC[C@H](CCNC(=O)c3ccc4c(c3)OCO4)O[C@H]2CO)cc1,-62,0,0,.,.,.,.
